In publication PMC3516921 (ChemMedChem, 2012):
Values after ≈ are worked out from the molar mass of the structure shown. Read-outs that look alike come from different tables or passages of the source.

Legend:
[1] = biological target: human cannabinoid type 1 receptor (Homo sapiens, UniProt P21554); experiment: CB1 receptor competitive binding assay with [3H]CP-55,940
[2] = biological target: human cannabinoid type 2 receptor (Homo sapiens, UniProt P34972); experiment: CB2 receptor competitive binding assay with [3H]CP-55,940; details: for S.I. (selectivity index for CB2, Ki(CB1)/Ki(CB2)): Ki(CB1)/Ki(CB2) ratio
[3] = Experimental logP determined by HPLC; type: physicochemical; details: RP-18 column; for chromatographic logP: reversed-phase HPLC; for logP Exp: HPLC, MeOH/H2O, extrapolated to zero organic solvent
[4] = biological target: human cannabinoid CB2 receptors (Homo sapiens, UniProt P34972); experiment: [35S]GTPγS binding assay on hCB2-CHO cell membranes; type: biochemical; details: for Functional effect on [35S]GTPγS binding: hCB2-CHO cell membranes
human liver microsomes = experiment: CYP-dependent in vitro metabolism in human liver microsomes; type: in vitro ADME
[5] = test system: formalin-induced nocifensive behaviour; experiment: Formalin test of acute peripheral and inflammatory pain; type: in vivo; details: mice; for Effect on 2nd phase of formalin-induced nocifensive behaviour: 3 mg/kg ip, 15 min before formalin; for Effect of AM630 pre-treatment on the antinociceptive effect of the compound: compound 3 mg/kg ip + AM630 1 mg/kg ip 5 min before
How it was run: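 Mice (n = 8–10 per group, randomly assigned) received test compound ip (1 or 3 mg/kg) or vehicle 15 min before formalin (1.25% in saline, 30 μl, dorsal hind paw). Where used, AM630 (1 mg/kg ip) was given 5 min before compound. A blinded observer timed lifting, favouring, licking, shaking and flinching in 5-min bins over 0–10 min (early phase) and 20–60 min (late phase). Analysis was one-way ANOVA with Tukey-Kramer.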

CB2 receptor = CB2 receptor (Homo sapiens, UniProt P34972); experiment: On-line screening on immobilized CB1/CB2-OT column; type: binding; details: 0.25 nM [3H]-Win-55,1212 marker, 10 nM compound
Kinetic solubility = type: physicochemical; details: water with 5% DMSO, 18 h incubation
[6] = read-out: CB1 Ki, mean ± SD, at least three experiments in duplicate
[7] = read-out: CB2 Ki, mean ± SD, at least three experiments in duplicate
[8] = mean ± SD, at least three experiments in duplicate

SMILES	Ki [1, 6]	S.I. (selectivity index for CB2, Ki(CB1)/Ki(CB2)) [2]	Ki [2, 7]	logP Exp [3]	also measured
CCCCCn1cc(-c2cn(C34CC5CC(CC(C5)C3)C4)nn2)c(=O)c2cc(Br)ccc21 [Compound 8, 1-(Adamantan-1-yl)-4-(6-bromo-1,4-dihydro-4-oxo-1-pentylquinolin-3-yl)-1H-1,2,3-triazole]	–	–	–	–	Ki [1]: > 10000 nM; Ki [2]: 32.2 ± 1.2 nM; chromatographic logP [3]: 5.83
CCCCCn1c(=O)c(-c2cn(C34CC5CC(CC(C5)C3)C4)nn2)cc2ccccc21 [Compound 15, 1-(Adamantan-1-yl)-4-(1-pentylquinolin-2(1H)-one)-1H-1,2,3-triazole]	321.9 ± 2.1 nM	29	11.1 ± 3.6 nM	–	–
CCCCCn1cc(-c2cn(C34CC5CC(CC(C5)C3)C4)nn2)c(=O)c2cc(-c3ccco3)ccc21 [Compound 11, 1-(Adamantan-1-yl)-4-[6-(furan-2-yl)-1,4-dihydro-4-oxo-1-pentylquinolin-3-yl]-1H-1,2,3-triazole]	–	–	–	–	Emax [4]: -52%; Functional effect on [35S]GTPγS binding [4]: inverse agonist effects; Ki [1]: > 10000 nM; Vmax (formation rate) (human liver microsomes; 0.5 mg microsomal protein, 60 min incubation): 0.16±0.01 nmol x min^−1 × mg^1 protein; CYP isoforms involved in metabolism (inhibition study) (human liver microsomes; human liver microsomes): CYP3A4 is the major isoform involved, while CYP1A and CYP2A are only partially implicated; Metabolite identified (human liver microsomes; human liver microsomes, HPLC-MS): side chain hydroxylated derivative 32 as its only metabolite; Effect on 2nd phase of formalin-induced nocifensive behaviour [5]: significant reduction; Effect of AM630 pre-treatment on the antinociceptive effect of the compound [5]: completely abolished; chromatographic logP [3]: 5.18
CCCCCCC(C)(C)c1ccc([C@@H]2C[C@H](O)CC[C@H]2CCCO)c(O)c1 [CP55940, (−)-cis-3-[2-hydroxy-4-(1,1-dimethylheptyl)phenyl]-trans-4-(3-hydroxypropyl)cyclohexanol, reference compound]	–	–	–	–	Emax [4]: 84.7%
CCCCCn1cc(-c2nc(C34CC5CC(CC(C5)C3)C4)no2)c(=O)c2cc(-c3ccc(OC(C)C)cc3)ccc21 [Compound 7, 3-(Adamantan-1-yl)-5-[6-(4-(2-propyloxy)phenyl]-1,4-dihydro-4-oxo-1-pentylquinolin-3-yl]-1,2,4-oxadiadole]	> 10000 nM	–	> 10000 nM	7.71	Displacement of marker ligand from OT column (CB2 receptor): very little displacement
CCCCCn1cc(-c2nc(C34CC5CC(CC(C5)C3)C4)no2)c(=O)c2cc(-c3ccco3)ccc21 [Compound 13, 3-(Adamantan-1-yl)-5-[6-(furan-2-yl)-1,4-dihydro-4-oxo-1-pentylquinolin-3-yl]-1H-1,2,4-oxadiadole]	33 ± 0.6 nM	82	0.4 ± 0.1 nM	6.38	Solubility (Kinetic solubility): 7 µg/mL (≈ 14.5 µM)
CC(O)CCCn1cc(-c2cn(C34CC5CC(CC(C5)C3)C4)nn2)c(=O)c2cc(-c3ccco3)ccc21 (stereo not shown) [Compound 32, 3-(1-Adamantyl-1H-1,2,3-triazol-4-yl)-6-(furan-2-yl)-1-(4-hydroxypentyl)quinolin-4(1H)-one]	> 10000 nM	> 52	190 ± 10 nM	–	Loss of potency versus parent compound 11 ([2]; racemic form): 150 fold
CCCCCOc1nc2ccccc2cc1-c1cn(C23CC4CC(CC(C4)C2)C3)nn1 [Compound 16, 1-(Adamantan-1-yl)-4-[2-(pentyloxy)quinoline]-1H-1,2,3-triazole]	–	271	12.6 ± 4.3 nM	–	Ki ([1]; read-out: CB1 Ki): 3415 ± 9.8 nM
CCCCCn1cc(-c2nnc(C34CC5CC(CC(C5)C3)C4)o2)c(=O)c2cc(Br)ccc21 [Compound 9, 2-(Adamantan-1-yl)-5-(6-bromo-1,4-dihydro-4-oxo-1-pentylquinolin-3-yl)-1,3,4-oxadiadole]	> 10000 nM	> 40	250 ± 8.6 nM	5.15	–
O=c1c(-c2cn(C34CC5CC(CC(C5)C3)C4)nn2)c[nH]c2ccc(-c3ccco3)cc12 [Compound 29, 3-(1-Adamantyl-1H-1,2,3-triazol-4-yl)-6-(furan-2-yl)quinolin-4(1H)-one]	> 10000 nM	–	> 10000 nM	–	CB1 Ki [1, 8]: no affinity; CB2 Ki [2, 8]: no affinity
CCCCCn1cc(-c2cn(C34CC5CC(CC(C5)C3)C4)nn2)c(=O)c2cc(-c3ccc(OC(C)C)cc3)ccc21 [Compound 5, 1-(Adamantan-1-yl)-4-[6-(4-(2-propyloxy)phenyl]-1,4-dihydro-4-oxo-1-pentylquinolin-3-yl]-1H-1,2,3-triazole]	–	> 6	–	–	Ki [1]: > 10000 nM; Ki [2]: 1680 ± 24.5 nM; chromatographic logP [3]: 7.78
CCCCCn1cc(-c2nnc(C34CC5CC(CC(C5)C3)C4)o2)c(=O)c2cc(-c3ccco3)ccc21 [Compound 12, 2-(Adamantan-1-yl)-5-[6-(furan-2-yl)-1,4-dihydro-4-oxo-1-pentylquinolin-3-yl]-1H-1,3,4-oxadiadole]	> 10000 nM	> 1543	6.5 ± 2.2 nM	5.26	EC50 ([4]; [35S]GTPγS binding, 95% confidence limits in brackets): 57.6 nM; Functional effect on [35S]GTPγS binding [4]: inverse agonist effects; Emax ([4]; percentage change in [35S]GTPγS binding, 95% confidence limits in brackets): −46.6% (−52.5 and −40.6%); Solubility (Kinetic solubility): 128 µg/mL (≈ 265 µM); Effect on 2nd phase of formalin-induced nocifensive behaviour [5]: significant reduction; Effect of AM630 pre-treatment on the antinociceptive effect of the compound [5]: did not induce any change
CCCCCn1cc(-c2nc(C34CC5CC(CC(C5)C3)C4)no2)c(=O)c2cc(Br)ccc21 [Compound 10, 3-(Adamantan-1-yl)-5-(6-bromo-1,4-dihydro-4-oxo-1-pentylquinolin-3-yl)-1,2,4-oxadiadole]	208 ± 5.5 nM	76	2.7 ± 0.8 nM	5.77	–
